Assay [1] concerns K562. Briefly: CCK8 antiproliferative assay, K562. The format is cell-based, human. Conditions: read-out: Antiproliferative activity (IC50/μM) K562. Background: Tetrazolium assays rely on reduction of a dye to a coloured formazan, in cell work by metabolically active cells.
The subject of assay [2] is MV411. Description: CCK8 antiproliferative assay, MV411. It is filed as cell-based, human. Conditions: read-out: Antiproliferative activity (IC50/μM) MV411; MV411, CCK8, 48 h, means ± SD, n = 3.
In assay [3] the test system is KU812. Description: CCK8 antiproliferative assay, KU812. It is filed as cell-based, human. The settings on record: read-out: Antiproliferative activity (IC50/μM) KU812.
Assay [4] concerns Kasumi-1. Briefly: CCK8 antiproliferative assay, Kasumi-1. It is filed as cell-based, human. Conditions: read-out: Antiproliferative activity (IC50/μM) Kasumi-1; Kasumi-1, CCK8, 48 h, means ± SD, n = 3.
Assay [5] relates to CCRF-CEM. Description: CCK8 antiproliferative assay, CCRF-CEM. The settings on record: read-out: Antiproliferative activity (IC50/μM) CCRF-CEM, CCK8, 48 h, means ± SD, n = 3. It is filed as cell-based, human.
The target of assay [6] is HDAC1 (Homo sapiens, UniProt Q13547). Description: HDAC isoform inhibitory activity. The format is biochemical.
Chain of HDAC1 (Q13547 whole entry, canonical isoform): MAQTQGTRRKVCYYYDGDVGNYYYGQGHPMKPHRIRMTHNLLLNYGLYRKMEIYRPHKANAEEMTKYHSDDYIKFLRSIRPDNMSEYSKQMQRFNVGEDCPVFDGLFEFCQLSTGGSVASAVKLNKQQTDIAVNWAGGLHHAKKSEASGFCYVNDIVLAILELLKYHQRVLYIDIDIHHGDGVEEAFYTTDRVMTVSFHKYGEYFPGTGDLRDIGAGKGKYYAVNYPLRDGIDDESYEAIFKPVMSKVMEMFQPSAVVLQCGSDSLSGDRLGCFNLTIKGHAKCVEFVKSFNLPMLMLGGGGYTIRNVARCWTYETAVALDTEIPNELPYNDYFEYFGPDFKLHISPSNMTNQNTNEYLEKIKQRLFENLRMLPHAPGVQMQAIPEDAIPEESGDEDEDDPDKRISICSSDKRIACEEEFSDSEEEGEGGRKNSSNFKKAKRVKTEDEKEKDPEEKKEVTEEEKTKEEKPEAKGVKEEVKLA
The target of assay [7] is HDAC2 (Homo sapiens, UniProt Q92769). Description: HDAC isoform inhibitory activity. It is filed as biochemical.
Chain of HDAC2 (Q92769 whole entry, canonical isoform): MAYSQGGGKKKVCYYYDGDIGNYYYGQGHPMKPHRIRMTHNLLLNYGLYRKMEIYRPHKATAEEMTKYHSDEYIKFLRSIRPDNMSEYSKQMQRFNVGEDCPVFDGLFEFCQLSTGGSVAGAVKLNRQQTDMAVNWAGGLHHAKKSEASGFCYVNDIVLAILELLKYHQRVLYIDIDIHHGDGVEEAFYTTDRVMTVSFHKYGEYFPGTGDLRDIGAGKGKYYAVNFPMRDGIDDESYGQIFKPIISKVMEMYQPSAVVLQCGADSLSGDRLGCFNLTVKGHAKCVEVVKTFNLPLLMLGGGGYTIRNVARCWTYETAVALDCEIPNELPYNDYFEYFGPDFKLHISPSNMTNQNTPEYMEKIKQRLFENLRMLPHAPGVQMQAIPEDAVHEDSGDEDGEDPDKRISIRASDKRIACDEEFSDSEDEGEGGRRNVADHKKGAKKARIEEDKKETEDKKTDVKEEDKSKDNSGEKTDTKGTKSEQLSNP
Assay [8] addresses HDAC3 (Homo sapiens, UniProt O15379). Description: HDAC isoform inhibitory activity. The format is biochemical.
Assay [9] deals with T1, HDAC10 (Homo sapiens, UniProt Q969S8).
T1 sequence (Q969S8 1-669): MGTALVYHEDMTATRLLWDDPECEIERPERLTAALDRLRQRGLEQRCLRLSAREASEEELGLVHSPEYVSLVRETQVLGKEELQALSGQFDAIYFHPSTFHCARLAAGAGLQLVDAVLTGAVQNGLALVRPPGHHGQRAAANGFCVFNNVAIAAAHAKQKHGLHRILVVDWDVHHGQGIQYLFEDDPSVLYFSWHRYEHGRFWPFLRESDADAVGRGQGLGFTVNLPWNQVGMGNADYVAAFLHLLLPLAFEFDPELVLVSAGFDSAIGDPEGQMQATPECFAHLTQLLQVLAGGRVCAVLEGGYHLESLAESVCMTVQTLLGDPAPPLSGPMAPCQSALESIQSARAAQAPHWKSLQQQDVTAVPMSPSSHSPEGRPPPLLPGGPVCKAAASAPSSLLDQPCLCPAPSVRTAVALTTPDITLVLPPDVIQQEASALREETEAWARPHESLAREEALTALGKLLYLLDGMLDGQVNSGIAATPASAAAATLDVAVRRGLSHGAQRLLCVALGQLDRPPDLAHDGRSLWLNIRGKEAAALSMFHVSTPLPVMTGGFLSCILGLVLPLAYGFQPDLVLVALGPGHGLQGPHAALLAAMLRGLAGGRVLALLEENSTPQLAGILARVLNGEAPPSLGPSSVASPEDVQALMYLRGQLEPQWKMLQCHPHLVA
Description: HDAC isoform inhibitory activity. It is filed as biochemical.

Assay [10] deals with MV411 cells. Description: Annexin V-FITC/PI apoptosis assay by flow cytometry. It is filed as cell-based, human. The settings on record: 48 hours. The essentials:
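MV411 cells seeded at 5 × 10^5 per well and held 24 h at 37 °C, 5% CO2. Test compound was then added at 0, 0.25, 0.5 and 1.0 μM for a further 48 h. Cells were harvested, washed in annexin-binding buffer, stained with annexin V-FITC and PI for 15 min at 37 °C, and analysed by flow cytometry.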
Background: Flow cytometry measures light scatter and fluorescence of single cells or particles in a stream.

Assay [11] concerns acetylated H3. Briefly: Western blotting of H3 and acetylated H3. It is filed as cell-based, human. Conditions: MV411, 0.25, 0.5 and 1.0 μM, 48 hours.
Setting [12] is: K562, CCK8, 48 h, means ± SD, n = 3.
[13] abbreviates: KU812, CCK8, 48 h, means ± SD, n = 3.

Where two headings read alike, the source gives them in different places.

Chain of HDAC3 (O15379 whole entry, canonical isoform): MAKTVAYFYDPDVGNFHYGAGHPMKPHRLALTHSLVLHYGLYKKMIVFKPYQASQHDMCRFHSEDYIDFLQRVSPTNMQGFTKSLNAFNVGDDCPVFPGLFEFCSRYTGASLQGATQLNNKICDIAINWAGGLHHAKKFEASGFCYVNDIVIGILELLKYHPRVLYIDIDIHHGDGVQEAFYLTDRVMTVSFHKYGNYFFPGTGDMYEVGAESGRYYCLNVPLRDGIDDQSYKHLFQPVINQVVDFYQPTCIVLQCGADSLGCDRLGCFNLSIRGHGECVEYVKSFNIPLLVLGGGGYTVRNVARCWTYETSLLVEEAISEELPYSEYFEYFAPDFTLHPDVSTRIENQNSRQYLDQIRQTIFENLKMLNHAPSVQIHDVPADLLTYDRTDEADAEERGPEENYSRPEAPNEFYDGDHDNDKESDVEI
Chain of HDAC3 (Q9Y618 395-489 partner limits assumed): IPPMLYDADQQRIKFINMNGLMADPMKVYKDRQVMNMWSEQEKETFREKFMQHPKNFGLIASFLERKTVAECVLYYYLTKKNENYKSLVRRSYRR

On to “4-(2-(4-(((3R,4R)-4-(3,4-Dimethoxybenzyl)-2-oxotetrahydrofuran-3-yl)methyl)-2-methoxyphenoxy)acetamido)-N-hydroxybenzamide [B6]”, for which the IC50 in [1] (setting [12]), in assay [2], in [3] (setting [13]), in [4] and in assay [5] was above 5 µM in each case.
As for “4-(4-(((3R,4R)-4-(3,4-Dimethoxybenzyl)-2-oxotetrahydrofuran-3-yl)methyl)-2-methoxyphenoxy)-N-hydroxypentanamide [A1]”, the IC50 in assay [1] (setting [12]), in assay [2], in [3] (setting [13]), in assay [4] and in assay [5] was above 5 µM throughout.
For `COc1ccc(C[C@H]2COC(=O)[C@@H]2Cc2ccc(OCCCCC(=O)NO)c(OC)c2)cc1OC` [A2, 5-(4-(((3R,4R)-4-(3,4-Dimethoxybenzyl)-2-oxotetrahydrofuran-3-yl)methyl)-2-methoxyphenoxy)-N-hydroxypentanamide], the IC50 was above 5 µM in assay [1] (Homo sapiens, K562, 48 h) and above 5 µM in assay [3] (Homo sapiens, KU812, 48 h).
On to `COc1ccc(C[C@H]2COC(=O)[C@@H]2Cc2ccc(OCCCCCC(=O)NO)c(OC)c2)cc1OC` [A3, 6-(4-(((3R,4R)-4-(3,4-Dimethoxybenzyl)-2-oxotetrahydrofuran-3-yl)methyl)-2-methoxyphenoxy)-N-hydroxyhexanamide], for which the IC50 turned out to be 2.12 ± 0.12 µM in [1] (Homo sapiens, K562, 48 h) and 3.88 ± 1.06 µM in [3] (Homo sapiens, KU812, 48 h).
Taken in the same sequence, the figures for `COc1ccc(C[C@H]2COC(=O)[C@@H]2Cc2ccc(OCCCCCCC(=O)NO)c(OC)c2)cc1OC` [A4, 7-(4-(((3R,4R)-4-(3,4-Dimethoxybenzyl)-2-oxotetrahydrofuran-3-yl)methyl)-2-methoxyphenoxy)-N-hydroxyheptanamide] were 1.19 ± 0.25 µM and 1.41 ± 0.75 µM.
Taken in the same sequence, the figures for `COc1ccc(C[C@H]2COC(=O)[C@@H]2Cc2ccc(OCC(=O)N3CCC(C(=O)NO)CC3)c(OC)c2)cc1OC` [A8, 1-(2-(4-(((3R,4R)-4-(3,4-Dimethoxybenzyl)-2-oxotetrahydrofuran-3-yl)methyl)-2-methoxyphenoxy)acetyl)-N-hydroxypiperidine-4-carboxamide] were above 5 µM and above 5 µM.
For `COc1ccc(C[C@H]2COC(=O)[C@@H]2Cc2ccc(OCc3cn(CC(=O)NO)nn3)c(OC)c2)cc1OC` [A10, 2-(4-((4-(((3R,4R)-4-(3,4-Dimethoxybenzyl)-2-oxotetrahydrofuran-3-yl)methyl)-2-methoxyphenoxy)methyl)-1H-1,2,3-triazol-1-yl)-N-hydroxyacetamide], in that order: above 5 µM and above 5 µM.
Take `COc1cc(C[C@H]2C(=O)OC[C@@H]2Cc2ccc(OC)c(OC)c2)ccc1O` [Arctigenin, reference compound]: the IC50 in assay [1] (Homo sapiens, K562, 48 h) was 24.2 ± 3.12 µM; in assay [2], 4.27 ± 1.68 µM; in assay [3] (Homo sapiens, KU812, 48 h), above 30 µM.
As for `COc1ccc(C[C@H]2COC(=O)[C@@H]2Cc2ccc(OCC(=O)NCC(=O)Nc3ccccc3N)c(OC)c2)cc1OC` [B1, N-(2-Aminophenyl)-2-(2-(4-(((3R,4R)-4-(3,4-dimethoxybenzyl)-2-oxotetrahydrofuran-3-yl)methyl)-2-methoxyphenoxy)acetamido)acetamide], the IC50 in [1] (Homo sapiens, K562, 48 h) is above 5 µM; in assay [3] (Homo sapiens, KU812, 48 h), above 5 µM.
Regarding `COc1ccc(C[C@H]2COC(=O)[C@@H]2Cc2ccc(OCC(=O)NCCC(=O)Nc3ccccc3N)c(OC)c2)cc1OC` [B2, N-(2-Aminophenyl)-3-(2-(4-(((3R,4R)-4-(3,4-dimethoxybenzyl)-2-oxotetrahydrofuran-3-yl)methyl)-2-methoxyphenoxy)acetamido)propanamide], the IC50 in [1] (Homo sapiens, K562, 48 h) is above 5 µM; in assay [3] (Homo sapiens, KU812, 48 h), above 5 µM.
In the case of `COc1ccc(C[C@H]2COC(=O)[C@@H]2Cc2ccc(OCC(=O)NCCCCC(=O)Nc3ccccc3N)c(OC)c2)cc1OC` [B4, N-(2-Aminophenyl)-5-(2-(4-(((3R,4R)-4-(3,4-dimethoxybenzyl)-2-oxotetrahydrofuran-3-yl)methyl)-2-methoxyphenoxy)acetamido)pentanamide], the IC50 in [1] (Homo sapiens, K562, 48 h) was above 5 µM; in assay [3] (Homo sapiens, KU812, 48 h), above 5 µM.
Consider `COc1ccc(C[C@H]2COC(=O)[C@@H]2Cc2ccc(OCC(=O)Nc3ccc(C(=O)Nc4ccccc4N)cc3)c(OC)c2)cc1OC` [B7, N-(2-Aminophenyl)-4-(2-(4-(((3R,4R)-4-(3,4-dimethoxybenzyl)-2-oxotetrahydrofuran-3-yl)methyl)-2-methoxyphenoxy)acetamido)benzamide], for which the IC50 in [1] (Homo sapiens, K562, 48 h) amounted to 1.96 ± 0.19 µM; in assay [3] (Homo sapiens, KU812, 48 h) it was 2.09 ± 0.31 µM; in [6], 261 nM; in [7] it was 131 nM; in [8], 299 nM; in [9], 1750 nM. The “overall proportion of apoptotic cells (Q1-UR + Q1-LR)” value was found to be 37.90% in assay [10] (MV411, 0.5 μM); 77.00% in assay [10] (MV411, 1.0 μM); 21.84% in assay [10] (MV411, lowest concentration (printed 0.25 μM and 0.1 μM)). For the same compound, in assay [11], the “level of acetylated H3 (western blot)” value is “significantly increased the level of acetylated H3”.
Regarding `COc1ccc(C[C@H]2COC(=O)[C@@H]2Cc2ccc(OCc3cn(CC(=O)Nc4ccccc4N)nn3)c(OC)c2)cc1OC` [B8, N-(2-Aminophenyl)-2-(4-((4-(((3R,4R)-4-(3,4-dimethoxybenzyl)-2-oxotetrahydrofuran-3-yl)methyl)-2-methoxyphenoxy)methyl)-1H-1,2,3-triazol-1-yl)acetamide], the IC50 in assay [1] (Homo sapiens, K562, 48 h) is above 5 µM; in assay [3] (Homo sapiens, KU812, 48 h), above 5 µM.
On to `Nc1cc(F)ccc1NC(=O)c1ccc(CNC(=O)/C=C/c2cccnc2)cc1` [Tucidinostat, tucidinostat, reference compound], for which the IC50 stood at 2.68 ± 0.65 µM in assay [1] (Homo sapiens, K562, 48 h) and 4.26 ± 0.48 µM in [3] (Homo sapiens, KU812, 48 h).
Regarding “N-(2-Aminophenyl)-5-(2-(4-(((3R,4R)-4-(3,4-dimethoxybenzyl)-2-oxotetrahydrofuran-3-yl)methyl)-2-methoxyphenoxy)acetamido)pentanamide [B5]”, the IC50 in assay [1] (setting [12]), in assay [2], in [3] (setting [13]), in [4] and in assay [5] was above 5 µM throughout.

These data come from PMC10951978 (RSC Advances, 2024).
